Drawing on ChEMBL document CHEMBL1141216, “Mono- or diphenylpyridazines connected to N-(2,4-difluorophenyl)-N'-heptylurea as acyl-CoA:cholesterol acyltransferase inhibitors” (J Med Chem, 2005), this text covers inhibition and IC50 for 12 molecules.

The target of experiment [1] is T1, Sterol O-acyltransferase 1 (Rattus norvegicus) (UniProt O70536).
T1 sequence (whole entry): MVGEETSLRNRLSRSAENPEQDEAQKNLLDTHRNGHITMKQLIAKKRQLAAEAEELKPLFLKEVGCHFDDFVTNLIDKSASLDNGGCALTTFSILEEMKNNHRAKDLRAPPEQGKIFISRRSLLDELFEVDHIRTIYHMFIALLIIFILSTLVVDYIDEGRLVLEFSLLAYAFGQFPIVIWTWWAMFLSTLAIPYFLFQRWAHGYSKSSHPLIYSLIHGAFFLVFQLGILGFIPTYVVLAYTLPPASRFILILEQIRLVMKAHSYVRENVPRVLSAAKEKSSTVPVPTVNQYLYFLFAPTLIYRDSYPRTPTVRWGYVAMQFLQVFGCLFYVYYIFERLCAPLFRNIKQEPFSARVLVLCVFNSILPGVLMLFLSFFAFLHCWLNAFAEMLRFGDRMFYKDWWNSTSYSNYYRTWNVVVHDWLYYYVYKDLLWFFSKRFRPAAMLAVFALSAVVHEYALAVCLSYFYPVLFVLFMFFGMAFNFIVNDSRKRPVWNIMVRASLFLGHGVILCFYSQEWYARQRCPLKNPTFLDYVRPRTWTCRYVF
Briefly: Inhibition of ACAT expressed in rat liver microsomes at 50 ug/ml. The following applies: Microsome. The procedure, abridged:
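Rat liver microsomes were the enzyme source, assayed by a previously described method. Compounds were tested at 50 μg/mL, and the readout was % ACAT inhibition. Values are means of three experiments differing by less than 10%. GERI-BP001M served as reference.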
On the technique in general: Liver microsomes are a subcellular fraction often used to study metabolism.

Experiment [2] concerns the target T2, Sterol O-acyltransferase 1 (Rattus norvegicus, UniProt O70536).
T2 sequence (O70536 whole entry): T1 sequence (whole entry)
In words: Inhibition of ACAT expressed in rat liver microsomes. Set-up: species or system Microsome.

In experiment [3] the target is T3, Sterol O-acyltransferase 2 (Homo sapiens, UniProt O75908).
T3 sequence (O75908 whole entry): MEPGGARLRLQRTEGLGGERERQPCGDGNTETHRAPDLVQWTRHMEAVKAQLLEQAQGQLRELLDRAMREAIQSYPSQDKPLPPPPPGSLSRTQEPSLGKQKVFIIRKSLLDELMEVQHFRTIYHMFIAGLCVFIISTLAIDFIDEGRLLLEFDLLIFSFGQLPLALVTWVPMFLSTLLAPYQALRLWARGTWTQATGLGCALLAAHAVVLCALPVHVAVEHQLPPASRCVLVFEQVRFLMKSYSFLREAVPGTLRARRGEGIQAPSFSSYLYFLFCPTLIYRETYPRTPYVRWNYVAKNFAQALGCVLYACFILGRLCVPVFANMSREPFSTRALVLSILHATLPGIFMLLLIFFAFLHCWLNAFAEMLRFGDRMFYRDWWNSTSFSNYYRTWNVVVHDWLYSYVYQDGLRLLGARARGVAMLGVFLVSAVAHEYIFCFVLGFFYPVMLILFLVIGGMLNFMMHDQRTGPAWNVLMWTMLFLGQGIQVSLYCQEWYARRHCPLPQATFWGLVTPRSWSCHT
In words: Inhibition of human ACAT2 expressed in Hi5 cells. Set-up: species or system BTI-TN-5B1-4. A digest of the protocol:
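Human ACAT-2 was expressed by baculovirus in Hi5 insect cells, and microsomal fractions of these cells were the enzyme source. Activity was measured by the Brecher and Chan method with slight modification.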

Experiment [4] deals with T4, Sterol O-acyltransferase 1 (Homo sapiens, UniProt P35610).
T4 sequence (P35610 whole entry): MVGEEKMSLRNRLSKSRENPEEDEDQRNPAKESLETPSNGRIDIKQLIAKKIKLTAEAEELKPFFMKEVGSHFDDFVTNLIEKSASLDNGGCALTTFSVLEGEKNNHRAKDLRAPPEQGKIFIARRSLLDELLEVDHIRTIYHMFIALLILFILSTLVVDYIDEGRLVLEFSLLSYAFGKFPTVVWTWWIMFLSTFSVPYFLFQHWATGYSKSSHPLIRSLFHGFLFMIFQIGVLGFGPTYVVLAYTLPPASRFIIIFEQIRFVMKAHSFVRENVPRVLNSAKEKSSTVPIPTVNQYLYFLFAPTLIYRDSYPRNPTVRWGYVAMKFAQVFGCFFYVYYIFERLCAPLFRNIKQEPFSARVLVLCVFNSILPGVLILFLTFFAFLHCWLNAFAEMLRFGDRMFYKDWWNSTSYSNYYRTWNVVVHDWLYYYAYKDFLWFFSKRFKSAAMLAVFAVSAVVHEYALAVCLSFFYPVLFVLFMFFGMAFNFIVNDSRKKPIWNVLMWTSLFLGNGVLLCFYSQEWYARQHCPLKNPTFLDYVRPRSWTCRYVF
Briefly: Inhibition of human ACAT1 expressed in Hi5 cells. Set-up: species or system BTI-TN-5B1-4.

For `CCCCCCCN(CCCCCNc1cc(-c2ccccc2)c(-c2ccccc2)nn1)C(=O)Nc1ccc(F)cc1F`, the inhibition in experiment [1] was 87%. Further, the values for the IC50 in experiment [2] and in experiment [3] were 2320 nM and 1740 nM, respectively. The molecule `CCCCCCCN(CCCCCS(=O)(=O)c1cc(-c2ccccc2)c(-c2ccccc2)nn1)C(=O)Nc1ccc(F)cc1F` registered an inhibition in experiment [1] of 70%.

Turning to `CCCCCCCN(CCCCCNc1cc(-c2ccccc2)cnn1)C(=O)Nc1ccc(F)cc1F`, in experiment [1], the inhibition was determined as 46%. Besides, the half-inhibitory concentration (IC50) is 36400 nM in experiment [2] and 101000 nM in experiment [3]. In turn, `CCCCCCCN(CCCCCS(=O)(=O)c1ccc(-c2ccccc2)nn1)C(=O)Nc1ccc(F)cc1F` showed an inhibition in experiment [1] of 43%. The molecule `CCCCCCCN(CCCCC[S+]([O-])c1cc(-c2ccccc2)c(-c2ccccc2)nn1)C(=O)Nc1ccc(F)cc1F` (centres undefined) returned an inhibition in experiment [1] of 65%. As for `CCCCCCCN(CCCCCSc1cc(-c2ccccc2)c(-c2ccccc2)nn1)C(=O)Nc1ccc(F)cc1F`, the inhibition in experiment [1] stood at 75%. In experiment [1], `CCCCCCCN(CCCCCNc1ccc(-c2ccccc2)nn1)C(=O)Nc1ccc(F)cc1F` came in with an inhibition of 89%. In addition, the half-maximal inhibitory concentration (IC50) in experiment [2] is 1210 nM; in experiment [4], 5340 nM; in experiment [3], 2070 nM. Molecule `CCCCCCCN(CCCCC[S+]([O-])c1ccc(-c2ccccc2)nn1)C(=O)Nc1ccc(F)cc1F` (centres undefined) returned an inhibition in experiment [1] of 55%. In experiment [1], `CCCCCCCN(CCCCCSc1cc(-c2ccccc2)cnn1)C(=O)Nc1ccc(F)cc1F` came in with an inhibition of 75%. `CCCCCCCN(CCCCCS(=O)(=O)c1cc(-c2ccccc2)cnn1)C(=O)Nc1ccc(F)cc1F` displayed an inhibition in experiment [1] of 67%. In experiment [1], `CCCCCCCN(CCCCC[S+]([O-])c1cc(-c2ccccc2)cnn1)C(=O)Nc1ccc(F)cc1F` (centres undefined) gave an inhibition of 62%.

For `CCCCCCCN(CCCCCSc1ccc(-c2ccccc2)nn1)C(=O)Nc1ccc(F)cc1F`, in experiment [1], the inhibition amounted to 44%.

As usually defined, the inhibition is the share of the control response that was lost under treatment. High values mean a response far below the control, low ones a response near the control. A word on the IC50: it is the concentration needed to halve the response being measured. High values mean a need for much substance, low ones inhibition by little substance.
